Measured values taken from ChEMBL document CHEMBL4145455, “Design, synthesis and evaluation of novel phenyl propionamide derivatives as non-nucleoside hepatitis B virus inhibitors” (Eur J Med Chem, 2018).

How the values were obtained:
Hepatitis B virus [1] = experiment: Antiviral activity against HBV infected in human HepG2(2.2.15) cells assessed as inhibition of viral DNA replication after 6 days by RT-PCR method; format: functional, organism-based; settings: HepG2 2.2.15, 144 h
Summary of the method: (§1)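 HepG2 2.2.15 cells (stable HBV genome; DMEM, 10% FBS, G418 0.38 mg/mL) seeded 2×10^5/well, recovered 24 h, then compound in assay medium (single 20 or 4 μM, or dose series for IC50), medium changed every 2 days; after 6 days HBV DNA extracted and quantified by real-time PCR. Mean ± SD, ≥3 independent experiments in duplicate.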

Hepatitis B virus [2] = experiment: Antiviral activity against HBV infected in human HepG2(2.2.15) cells assessed as inhibition of viral DNA replication at 4 uM after 6 days by RT-PCR method relative to control; format: functional; settings: HepG2 2.2.15, 144 h; summary of the method: as §1
Hepatitis B virus [3] = experiment: Antiviral activity against lamivudine/entecavir resistant HBV harboring reverse transcriptase L180M/M204V/T184L mutant infected in human […] after 72 hrs by RT-PCR method; format: functional, organism-based
Summary of the method: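 HepG2 cells (2×10^5 per well) were plated, incubated overnight, then transiently transfected for 24 h with a plasmid carrying the full HBV genome with rtL180M + rtM204V + rtT184L. Medium was discarded, cells washed with PBS, then treated across a dose range in fresh medium for 72 h. Intracellular HBV DNA replicative intermediate was quantified by real-time PCR. IC50 is 50% inhibition of DNA replication.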

Hepatitis B virus [4] = experiment: Antiviral activity against lamivudine/entecavir resistant HBV harboring reverse transcriptase L180M/M204V/T184L mutant infected in human […] cells assessed as inhibition of viral DNA replication at 1 uM after 72 hrs by RT-PCR method relative to control; format: functional
Summary of the method: (§2)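 HepG2 cells (not 2.2.15) were transiently transfected for 24 h with a plasmid carrying the rtL180M + rtM204V + rtT184L mutant HBV genome, alongside wild-type. After a PBS wash, cells received a single concentration (1, 10 or 100 µM) in fresh medium for 72 h. HBV DNA replicative intermediate was measured by real-time PCR and compared with the wild-type group.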

[5] = Cytotoxicity against human HepG2(2.2.15) cells assessed as reduction in cell viability after 72 hrs by MTT assay; format: cell-based
Summary of the method: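 Confluent HepG2 2.2.15 cells exposed to graded compound concentrations for 72 h alongside untreated controls on each plate; viability by MTT uptake, absorbance 490 nm relative to untreated cells; CC50 = concentration killing 50% of cells. Three replicates.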

Hepatitis B virus [6] = experiment: Antiviral activity against HBV infected in human […] cells assessed as inhibition of viral DNA replication at 1 uM after 72 hrs by RT-PCR method relative to control; format: functional
Summary of the method: (§3)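 HepG2 cells (2×10^5/well) transfected overnight-plated, 24 h with plasmid carrying wild-type or rtL180M+rtM204V+rtT184L resistant HBV; after PBS wash, fresh medium with lamivudine 100 μM, entecavir 10 μM, or test compounds 1 μM (one at 10 μM) for 72 h; replicative intermediate HBV DNA measured by real-time PCR.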

[7] = Selectivity index, ratio of CC50 for human HepG2(2.2.15) cells to IC50 for antiviral activity against HBV infected in human HepG2(2.2.15) cells assessed as inhibition of viral DNA replication; format: toxicity, cell-based; settings: read-out: Ratio CC50/IC50
Summary of the method: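 SI calculated as CC50 (72 h MTT, HepG2 2.2.15) divided by IC50 for inhibition of HBV DNA replication measured by real-time PCR.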

[8] = Selectivity index, ratio of CC50 for human HepG2(2.2.15) cells to IC50 for antiviral activity against lamivudine/entecavir resistant HBV harboring reverse transcriptase L180M/M204V/T184L mutant infected in human HepG2(2.2.15) cells; format: toxicity, cell-based; settings: read-out: Ratio CC50/IC50
Summary of the method: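 SI = CC50/IC50. CC50 comes from HepG2 2.2.15 cells grown to confluence and treated for 72 h, with MTT absorbance at 490 nm relative to untreated cells, in triplicate. IC50 comes from mutant-plasmid-transfected HepG2 cells treated for 72 h, with HBV DNA measured by real-time PCR.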

Hepatitis B virus [9] = experiment: Antiviral activity against HBV infected in human HepG2(2.2.15) cells assessed as inhibition of viral DNA replication at 20 uM after 6 days by RT-PCR method relative to control; format: functional; settings: HepG2 2.2.15, 144 h; summary of the method: as §1
Hepatitis B virus [10] = experiment: Antiviral activity against lamivudine/entecavir resistant HBV harboring reverse transcriptase L180M/M204V/T184L mutant infected in human […] at 10 uM after 72 hrs by RT-PCR method relative to control; format: functional; summary of the method: as §2
Hepatitis B virus [11] = experiment: Antiviral activity against HBV infected in human […] at 10 uM after 72 hrs by RT-PCR method relative to control; format: functional; summary of the method: as §3
Hepatitis B virus [12] = experiment: Antiviral activity against HBV assessed as inhibition of viral DNA replication; format: functional, organism-based
Summary of the method: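 HepG2 cells transiently transfected with wild-type HBV genome, or the rtL180M+rtM204V+rtT184L lamivudine/entecavir-resistant mutant, for 24 h, washed, then exposed in dose-dependent manner; after 72 h HBV DNA replicative intermediate extracted and quantified by real-time PCR. IC50 = concentration giving 50% inhibition of DNA replication; mean ± SD of at least three independent experiments, duplicate measurements.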

Hepatitis B virus [13] = experiment: Antiviral activity against HBV infected in human HepG2(2.2.15) cells assessed as inhibition of intracellular viral pregenomic RNA expression at 1 uM after 6 days by TRIzol reagent based RT-PCR method relative to control; format: functional; settings: HepG2 2.2.15, 144 h
Summary of the method: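 HepG2 2.2.15 cells at 6×10^5 per well treated 6 days at 1 μM; total cellular RNA extracted and intracellular HBV pgRNA quantified by real-time PCR.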

[14] = target: T1, Protein P (Duck hepatitis B virus (strain Germany/DHBV-3) (DHBV)) (UniProt P0C691); experiment: (§4) Inhibition of DHBV reverse transcriptase polymerase activity expressed in reticulocyte system assessed as reduction in elongation of viral minus strand DNA in presence of [alpha32P]DNA
T1 sequence (whole entry): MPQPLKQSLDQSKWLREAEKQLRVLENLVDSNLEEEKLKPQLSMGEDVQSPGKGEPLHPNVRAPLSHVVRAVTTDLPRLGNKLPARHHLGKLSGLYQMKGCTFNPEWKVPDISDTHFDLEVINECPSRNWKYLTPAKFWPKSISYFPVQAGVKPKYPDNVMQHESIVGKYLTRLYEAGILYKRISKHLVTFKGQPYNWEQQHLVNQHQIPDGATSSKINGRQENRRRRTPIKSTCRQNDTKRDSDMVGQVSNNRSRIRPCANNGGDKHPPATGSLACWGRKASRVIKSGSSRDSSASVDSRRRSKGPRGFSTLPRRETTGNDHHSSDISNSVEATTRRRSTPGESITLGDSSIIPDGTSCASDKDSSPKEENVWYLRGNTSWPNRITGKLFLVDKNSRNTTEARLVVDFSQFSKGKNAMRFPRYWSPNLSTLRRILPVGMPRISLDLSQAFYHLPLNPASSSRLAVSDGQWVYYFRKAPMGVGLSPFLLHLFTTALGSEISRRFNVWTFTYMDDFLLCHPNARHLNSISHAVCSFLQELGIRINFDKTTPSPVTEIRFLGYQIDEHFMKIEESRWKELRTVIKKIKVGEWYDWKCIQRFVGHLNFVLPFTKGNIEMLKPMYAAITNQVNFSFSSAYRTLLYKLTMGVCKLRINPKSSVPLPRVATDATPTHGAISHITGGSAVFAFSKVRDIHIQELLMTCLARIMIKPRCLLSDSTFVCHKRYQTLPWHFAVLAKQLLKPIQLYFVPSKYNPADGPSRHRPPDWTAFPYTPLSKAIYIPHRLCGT
Summary of the method: (§5)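 DHBV polymerase expressed in vitro in reticulocyte lysate; reverse transcriptase activity followed as [α32P]-dNTP incorporation into viral minus-strand DNA, with or without increasing inhibitor concentrations.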

Protein P = target: T2, Protein P (Duck hepatitis B virus (strain Germany/DHBV-3) (DHBV), UniProt P0C691); experiment: as §4; summary of the method: as §5
T2 sequence (P0C691 whole entry): T1 sequence (whole entry)

| SMILES | IC50 (Hepatitis B virus [1]) [µM] | CC50 at 72 h [5] [µM] | selectivity ratio [7] | inhibition at 20 µM (Hepatitis B virus [9]) [%] | other results |
| --- | --- | --- | --- | --- | --- |
| CN(C)CCOc1ccc(/C(Br)=C(/NC(=O)c2ccccc2)C(=O)N[C@H](CO)Cc2ccccc2)cc1 | 0.14 | 21.4 to 28.7 | 153 |  | inhibition at 4 µM (Hepatitis B virus [2]): 99.5%; IC50 (Hepatitis B virus [3]): 0.32 µM; inhibition at 1 µM (Hepatitis B virus [4]): 80.1%; inhibition at 1 µM (Hepatitis B virus [6]): 79.6%; selectivity ratio [8]: 89.7 |
| O=C(N[C@H](CO)Cc1ccccc1)/C(NC(=O)c1ccccc1)=C(/Br)c1ccccc1Cl | 1.88 | 66.7 | 35.5 | 80.2 |  |
| Cc1cccc(/C=C(/NC(=O)c2ccccc2)C(=O)N[C@H](CO)Cc2ccccc2)c1 |  | > 100 |  | 15.8 |  |
| O=C(N[C@H](CO)Cc1ccccc1)/C(NC(=O)c1ccccc1)=C(/Br)c1ccccc1Br | 7.26 | > 100 | > 13.8 | 76.6 |  |
| CCN(CC)C(=O)[C@H](Cc1ccc(OCCN(C)C)cc1)NC(=O)c1ccccc1 |  | > 100 |  | 17.5 |  |
| O=C(N[C@H](CO)Cc1ccccc1)/C(=C\c1ccccc1Cl)NC(=O)c1ccccc1 |  | > 100 |  | 29.8 |  |
| O=C(N[C@@H](Cc1ccc(O)cc1)C(=O)N1CCCCC1)c1ccccc1 |  | > 100 |  | 19.5 |  |
| O=C(N[C@H](CO)Cc1ccccc1)/C(NC(=O)c1ccccc1)=C(/Br)c1ccc(Br)cc1 | 4.45 | > 100 | > 22.5 | 73.1 |  |
| N#Cc1ccc(/C(Br)=C(/NC(=O)c2ccccc2)C(=O)N[C@H](CO)Cc2ccccc2)cc1 | 5.5 | > 100 | 18.2 | 75.1 |  |
| O=C(N[C@H](CO)Cc1ccccc1)/C(NC(=O)c1ccccc1)=C(/Br)c1ccc(O)cc1 | 2 | 34.3 to 39 | 19.5 |  | inhibition at 4 µM (Hepatitis B virus [2]): 63.2%; IC50 (Hepatitis B virus [3]): 2.97 µM; inhibition at 1 µM (Hepatitis B virus [4]): 43.2%; inhibition at 1 µM (Hepatitis B virus [6]): 34.8%; selectivity ratio [8]: 11.6 |
| CN(C)CCOc1ccc(C[C@H](NC(=O)c2ccccc2)C(=O)N2CCOCC2)cc1 |  | > 100 |  | 24.9 |  |
| O=C(N[C@H](CO)Cc1ccccc1)/C(=C\c1ccc(O)cc1)NC(=O)c1ccccc1 |  | > 100 |  | 24.9 |  |
| C=C1[C@H](CO)[C@@H](O)C[C@@H]1n1cnc2c(=O)[nH]c(N)nc21 [ENTECAVIR] |  |  |  |  | inhibition at 10 µM (Hepatitis B virus [10]): 17.9%; inhibition at 10 µM (Hepatitis B virus [11]): 95.7% |
| O=C(N[C@@H](Cc1ccccc1)C(=O)N1CCCCC1)c1ccccc1 |  | > 100 |  | 42.3 |  |
| CN(C)CCOc1ccc(/C=C(/NC(=O)c2ccccc2)C(=O)N[C@H](CO)Cc2ccccc2)cc1 |  | > 100 |  | 37.5 |  |
| CC(=O)OC[C@H](Cc1ccccc1)NC(=O)[C@H](Cc1ccccc1)NC(=O)c1ccccc1 |  | > 100 |  | 60.6 | IC50 (Hepatitis B virus [12]): 11.2 µM |
| N#Cc1ccc(/C=C(/NC(=O)c2ccccc2)C(=O)N[C@H](CO)Cc2ccccc2)cc1 |  | > 100 |  | 10.2 |  |
| CN(C)CCOc1ccc(C[C@H](NC(=O)c2ccccc2)C(=O)N2CCCCC2)cc1 |  | > 100 |  | 51.6 |  |
| CN(C)CCOc1ccc(C[C@H](NC(=O)c2ccccc2)C(=O)N2CCCC2)cc1 |  | > 100 |  | 47.6 |  |
| O=C(N[C@H](CO)Cc1ccccc1)/C(NC(=O)c1ccccc1)=C(/Br)c1ccccc1 | 3.86 | > 100 | > 25.9 | 77.6 |  |
| O=C(N[C@H](CO)Cc1ccccc1)/C(NC(=O)c1ccccc1F)=C(/Br)c1ccccc1 | 2.44 | > 100 | 41 | 76.4 |  |
| O=C(N[C@H](CO)Cc1ccccc1)/C(=C\c1ccccc1Br)NC(=O)c1ccccc1 |  | > 100 |  | 26.2 |  |
| Cc1cccc(/C(Br)=C(/NC(=O)c2ccccc2)C(=O)N[C@H](CO)Cc2ccccc2)c1 | 0.46 | > 100 | > 217 | 87.6 | inhibition at 1 µM (Hepatitis B virus [13]): 49.4%; inhibition [14]: Dose-dependent effect; EC50 (Protein P): 34.2 µM; IC50 (Hepatitis B virus [3]): 0.77 µM; inhibition at 1 µM (Hepatitis B virus [4]): 65.9%; inhibition at 1 µM (Hepatitis B virus [6]): 61.4%; selectivity ratio [8]: > 130 |
| O=C(N[C@H](CO)Cc1ccccc1)/C(=C\c1ccccc1)NC(=O)c1ccccc1F |  | > 100 |  | 51.4 |  |
| O=C(N[C@H](CO)Cc1ccccc1)/C(=C\c1ccc(Br)cc1)NC(=O)c1ccccc1 |  | 72.7 |  |  | inhibition at 4 µM (Hepatitis B virus [2]): 39% |
| CN(C)CCOc1ccc(C[C@H](NC(=O)c2ccccc2)C(=O)N[C@H](CO)Cc2ccccc2)cc1 |  | > 100 |  | 69.2 |  |
